From ChEMBL document CHEMBL1125409, “Synthesis and biological activity of acyclic analogues of 5,10-dideaza-5,6,7,8-tetrahydrofolic acid” (J Med Chem, 1992)

What was measured:
[1] = test system: CCRF-CEM; test: Cytotoxicity against human lymphoblastic leukemic CCRF-CEM cell line was evaluated as the concentration required for 50% inhibition of the growth of the control value; type: functional, cell-based
Summary of the method: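 CCRF-CEM cells in RPMI 1640 with 10% dialyzed FBS, 16 mM HEPES and 8 mM MOPS, seeded at 4.8×10⁴ cells/well. Duplicate wells got graded concentrations diluted from a 4 mg/mL DMSO stock. After 72 h (95% air/5% CO₂), cells were counted on a Coulter counter. IC50 was taken from dose-response curves as 50% growth inhibition versus control.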

[2] = test system: CCRF-CEM; test: Compound was evaluated for reversal of growth inhibition against human lymphoblastic leukemic CCRF-CEM cells at 0.46 uM concentration and with 100 uM of hypoxanthine; type: functional
[3] = test system: CCRF-CEM; test: Compound was evaluated for reversal of growth inhibition against human lymphoblastic leukemic CCRF-CEM cells at 0.46 uM concentration and with 300 uM of AICA; type: functional
[4] = test system: CCRF-CEM; test: Compound was evaluated for reversal of growth inhibition against human lymphoblastic leukemic CCRF-CEM cells at 0.46 uM concentration and with 5 uM of Thymidine; type: functional
[5] = test system: Mus musculus; test: In vivo antitumor activity against 6C3HED tumor type was expressed as toxic deaths/total treated mice at 400 mg/kg dose; 2/10; type: ADME, organism-based; set-up: dose 400 mg/kg
[6] = test system: Mus musculus; test: In vivo antitumor activity against lymphosarcoma tumor type was expressed as toxic deaths/total treated mice at 100 mg/kg dose given twice daily for 8 days; 0/9; type: ADME, organism-based; set-up: dose 100 mg/kg; conditions: 192 h
[7] = In vivo antitumor activity against C3H mammary tumor type after intraperitoneal administration of 400 mg/kg dose given once daily for 10 days; conditions: ip, 240 h
[8] = test system: Mus musculus; test: In vivo antitumor activity against lymphosarcoma tumor type was expressed as toxic deaths/total treated mice at 50 mg/kg dose given twice daily for 8 days; 0/10; type: ADME, organism-based; set-up: dose 50 mg/kg; conditions: 192 h
[9] = In vivo antitumor activity against lymphosarcoma tumor type after intraperitoneal administration of 50 mg/kg dose given twice daily for 8 days; type: functional; conditions: ip, 192 h
Summary of the method: (§1)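 6C3HED lymphosarcoma: 1–2 mm³ fragments implanted sc by trocar in the axilla of syngeneic C3H mice. Dosing ip twice daily for 8 days, starting 24 h after implant. One day after the last dose, tumor volume was taken as L(W²)/2 and compared with controls to give % inhibition. Deaths over group size were recorded.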

[10] = test system: Mus musculus; test: In vivo antitumor activity against […] tumor type was expressed as toxic deaths/total treated mice at 50 mg/kg dose given once daily for 10 days; 2/10; type: ADME, organism-based; set-up: dose 50 mg/kg; conditions: 240 h
[11] = test system: Mus musculus; test: In vivo antitumor activity against C3H mammary tumor type was expressed as toxic deaths/total treated mice at 400 mg/kg dose given once daily for 10 days; 2/10; conditions: 240 h
[12] = In vivo antitumor activity against […] tumor type after intraperitoneal administration of 100 mg/kg dose given once daily for 10 days; type: functional; conditions: ip, 240 h
Summary of the method: (§2)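 C3H mammary adenocarcinoma fragments (1–2 mm³) were trocar-implanted sc axillary in syngeneic C3H mice. Treatment was ip once daily for 10 days, beginning 24 h post-implant. Tumor width and length were measured one day after the final dose, with V = L(W²)/2. Growth inhibition was calculated against untreated controls, and toxicity/total was noted.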

[13] = test system: Mus musculus; test: In vivo antitumor activity against […] tumor type was expressed as toxic deaths/total treated mice at 100 mg/kg dose given once daily for 10 days; 1/10; type: ADME, organism-based; set-up: dose 100 mg/kg; conditions: 240 h
[14] = In vivo antitumor activity against 6C3HED tumor type after intraperitoneal administration of 400 mg/kg; type: functional; conditions: ip; summary of the method: as §1
[15] = test system: Mus musculus; test: In vivo antitumor activity against […] tumor type was expressed as toxic deaths/total treated mice at 200 mg/kg dose given once daily for 10 days; 0/10; type: ADME, organism-based; set-up: dose 200 mg/kg; conditions: 240 h
[16] = In vivo antitumor activity against lymphosarcoma tumor type after intraperitoneal administration of 200 mg/kg dose given twice daily for 8 days; type: functional; conditions: ip, 192 h; summary of the method: as §1
[17] = In vivo antitumor activity against […] tumor type after intraperitoneal administration of 200 mg/kg dose given once daily for 10 days; type: functional; conditions: ip, 240 h; summary of the method: as §2
[18] = In vivo antitumor activity against lymphosarcoma tumor type after intraperitoneal administration of 100 mg/kg dose given twice daily for 8 days; type: functional; conditions: ip, 192 h; summary of the method: as §1
[19] = In vivo antitumor activity against […] tumor type after intraperitoneal administration of 50 mg/kg dose given once daily for 10 days; type: functional; conditions: ip, 240 h; summary of the method: as §2

## Nc1nc(N)c(CCCCc2ccc(C(=O)N[C@@H](Cc3ccccc3)C(=O)O)cc2)c(O)n1
[1]
  IC50: > 44500 nM

## Nc1nc(N)c(CCCCc2ccc(C(=O)N[C@@H](CCC(=O)O)C(=O)O)cc2)c(N)n1
[1]
  IC50: 42 nM

## Nc1nc(N)c(CCCCCCCCCC(=O)N[C@@H](CCC(=O)O)C(=O)O)c(O)n1
[1]
  IC50: > 47100 nM

## Nc1nc2c(c(=O)[nH]1)C[C@@H](CCc1ccc(C(=O)N[C@@H](CCC(=O)O)C(=O)O)cc1)CN2 [LOMETREXOL]
[1]
  IC50: 16 nM

## Nc1nc(N)c(CCCCc2ccc(C(=O)N[C@@H](CCC(=O)O)C(=O)O)s2)c(O)n1
[1]
  IC50: 59 nM

## Nc1nc(O)c(CCCCc2ccc(C(=O)N[C@@H](CCC(=O)O)C(=O)O)cc2)c(O)n1
[1]
  IC50: 39800 nM

## Nc1nc(N)c(CCCNc2ccc(C(=O)N[C@@H](CCC(=O)O)C(=O)O)cc2)c(O)n1
[2]
  Inhibition: 0%
[3]
  Inhibition: 55%
[4]
  Inhibition: 77%
[1]
  IC50: 198 nM

## Nc1nc(N)c(CCCCc2ccc(C(=O)N[C@@H](CC(=O)O)C(=O)O)cc2)c(O)n1
[1]
  IC50: > 48000 nM

## Nc1nc(N)c(CCCCc2csc(C(=O)N[C@@H](CCC(=O)O)C(=O)O)c2)c(O)n1
[1]
  IC50: 142 nM

## Nc1nc(N)c(CCCCc2ccc(C(=O)N[C@@H](CCC(=O)O)C(=O)O)cc2)c(=O)[nH]1 [DIDEAZAACYCLOTETRAHYDROFOLIC ACID]
[5]
  Toxicity: 2
[6]
  Toxicity: 0
[7]
  inhibition in vivo at 400 mg/kg: 78%
[8]
  Toxicity: 0
[9]
  inhibition in vivo at 50 mg/kg: 44%
[10]
  Toxicity: 2
[2]
  Inhibition: 0%
[11]
  Toxicity: 2
[3]
  Inhibition: 0%
[12]
  inhibition in vivo at 100 mg/kg: 37%
[4]
  Inhibition: 80%
[13]
  Toxicity: 1
[14]
  inhibition in vivo at 400 mg/kg: 100%
[15]
  Toxicity: 0
[16]
  inhibition in vivo at 200 mg/kg: 92%
[1]
  IC50: 132 nM
[17]
  inhibition in vivo at 200 mg/kg: 36%
[18]
  inhibition in vivo at 100 mg/kg: 66%
[19]
  inhibition in vivo at 50 mg/kg: 17%

## Cc1nc(N)[nH]c(=O)c1CCCCc1ccc(C(=O)N[C@@H](CCC(=O)O)C(=O)O)cc1
[1]
  IC50: 2330 nM
